These results are taken from ChEMBL document CHEMBL1806383, “Optimisation of pharmacokinetic properties to afford an orally bioavailable and selective V1A receptor antagonist” (Bioorg Med Chem Lett, 2011).

The structures appear in SMILES notation.

Data set [1] is described as follows: Apparent permeability of the compound from apical to basolateral side of human Caco2 cells. The class given is ADME, cell-based. The note with it: Caco-2.
The subject of data set [2] is Rattus norvegicus. Kind of data set: Volume of distribution at steady state in Sprague-Dawley rat at 5 mg/kg, po. The class given is ADME, organism-based. More on the design: dose 5 mg/kg, route oral. The note with it: in vivo. The method, boiled down:
(§1)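 Male Sprague–Dawley rat, oral 5 mg/kg in 0.5% (w/v) gelatin in 5% (w/v) mannitol.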

A short description of data set [3]: Oral bioavailability in Sprague-Dawley rat at 5 mg/kg. The class given is ADME, organism-based. The note with it: in vivo. The method, boiled down:
as §1

A short description of data set [4]: Volume of distribution at steady state in Sprague-Dawley rat at 1 mg/kg, iv and 5 mg/kg, po. Format: ADME, organism-based. The note with it: in vivo, read-out: Vdss. A digest of the protocol: (§2)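 Male Sprague–Dawley rats; iv 1 mg/kg in 30% DMA in saline and po 5 mg/kg in 0.5% (w/v) gelatin in 5% (w/v) mannitol.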
Data set [5] is described as follows: Oral bioavailability in cynomolgus monkey at 3 mg/kg. Conditions: in vivo. The class given is ADME, organism-based, Macaca fascicularis. The method, boiled down: (§3)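 Cynomolgus monkey; iv 1 mg/kg in 30% DMA in saline and po 3 mg/kg in 0.5% (w/v) gelatin in 5% (w/v) mannitol.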
Data set [6] is described as follows: Volume of distribution at steady state in cynomolgus monkey at 1 mg/kg, iv and 3 mg/kg, po. The note with it: in vivo, read-out: Vdss. The class given is ADME, organism-based, Macaca fascicularis. A digest of the protocol: as §3
Data set [7] can be described thus: Tmax in cynomolgus monkey at 1 mg/kg, iv and 3 mg/kg, po. Format: ADME, organism-based, Macaca fascicularis. The note with it: in vivo. A digest of the protocol:
as §3

Data set [8] can be described thus: Cmax in Sprague-Dawley rat at 1 mg/kg, iv and 5 mg/kg, po. The class given is ADME, organism-based. Conditions: in vivo. A digest of the protocol:
as §2

The nature of data set [9]: Tmax in Sprague-Dawley rat at 1 mg/kg, iv and 5 mg/kg, po. Format: ADME, organism-based. The note with it: in vivo. The method, boiled down:
as §2

A short description of data set [10]: Cmax in cynomolgus monkey at 1 mg/kg, iv and 3 mg/kg, po. The class given is ADME, organism-based, Macaca fascicularis. Conditions: in vivo. A digest of the protocol:
as §3

Data set [11] has as its system Rattus norvegicus. Kind of data set: Volume of distribution at steady state in Sprague-Dawley rat at 10 mg/kg, po. The class given is ADME, organism-based. Further details: dose 10 mg/kg, route oral. The note with it: in vivo. The method, boiled down: (§4)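 Male Sprague–Dawley rat, oral 10 mg/kg in 0.5% (w/v) gelatin in 5% (w/v) mannitol.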
The nature of data set [12]: Oral bioavailability in Sprague-Dawley rat at 10 mg/kg. The class given is ADME, organism-based. Conditions: in vivo. The method, boiled down: as §4

Turning to `CN(C)[C@H]1CC[C@H](NC(=O)[C@@H](Cc2ccc(F)cc2)NC(=O)C2(c3ccc(Cl)cc3)CC2)CC1`, the Papp A→B in data set [1] was < 10 ×10⁻⁶ cm/s. As for `CN1CCN(CCCNC(=O)[C@@H](Cc2ccc(Cl)cc2)NC(=O)Cc2ccc(Cl)cc2)CC1`, the Papp A→B in data set [1] is < 10 ×10⁻⁶ cm/s. The same measure, in the same setting: the result for `O=C(Cc1ccc(Cl)cc1)N[C@H](Cc1ccc(Cl)cc1)C(=O)NC1CCCC(O)C1` (stereo in doubt; 17e) reads < 10 ×10⁻⁶ cm/s. For `CN(C)[C@H]1CC[C@H](NC(=O)[C@@H](Cc2ccc(Cl)cc2)NC(=O)C2(c3ccc(Cl)cc3)CC2)CC1`, the apical-to-basolateral permeability (Papp A→B) in data set [1] was < 10 ×10⁻⁶ cm/s. Moreover, the Vdss in data set [2] was found to be 9 L/kg. In data set [3], this molecule yielded a bioavailability of 17%. `CCCNC(=O)[C@@H](Cc1ccc(Cl)cc1)NC(=O)Cc1ccc(Cl)cc1`: the Papp A→B in data set [1] is < 10 ×10⁻⁶ cm/s. Turning to `COc1ccc(C[C@@H](NC(=O)C2(c3ccc(Cl)cc3)CC2)C(=O)N[C@H]2CC[C@H](N(C)C)CC2)cc1`, the apical-to-basolateral permeability (Papp A→B) in [1] is < 10 ×10⁻⁶ cm/s. As to `CN1CCC(NC(=O)[C@@H](Cc2ccc(Cl)cc2)NC(=O)Cc2ccc(Cl)cc2)CC1`, the Papp A→B in [1] was < 10 ×10⁻⁶ cm/s. As for `O=C(Cc1ccc(Cl)cc1)N[C@H](Cc1ccc(Cl)cc1)C(=O)NC1CCCNCC1` (some centres not stated), the Papp A→B in data set [1] is < 10 ×10⁻⁶ cm/s. With `CN(C)[C@H]1CC[C@H](NC(=O)[C@@H](Cc2ccc(Cl)cc2)NC(=O)Cc2ccc(F)cc2)CC1`, the apical-to-basolateral permeability (Papp A→B) in data set [1] was < 10 ×10⁻⁶ cm/s. For the molecule `CN(C)[C@H]1CC[C@H](NC(=O)[C@@H](Cc2ccc(Cl)cc2)NC(=O)C2(c3ccc(Cl)cc3)CCC2)CC1`, the Papp A→B in [1] was < 10 ×10⁻⁶ cm/s.

For the molecule `CN(C)CCCNC(=O)[C@@H](Cc1ccc(Cl)cc1)NC(=O)Cc1ccc(Cl)cc1`, the apparent permeability from apical to basolateral (Papp A→B) in data set [1] is < 10 ×10⁻⁶ cm/s. Consider `O=C(Cc1ccc(Cl)cc1)N[C@H](Cc1ccc(Cl)cc1)C(=O)NC1CCCCC1O` (stereo in doubt; 17h), for which the Papp A→B in data set [1] is > 20 ×10⁻⁶ cm/s. Consider `O=C(Cc1ccc(Cl)cc1)N[C@H](Cc1ccc(Cl)cc1)C(=O)N[C@H]1C[C@H]2CC[C@@H](C1)N2`, for which the apical-to-basolateral permeability (Papp A→B) in data set [1] was < 10 ×10⁻⁶ cm/s. Consider `CN(C)[C@H]1CC[C@H](NC(=O)[C@@H](Cc2ccc(Cl)cc2)NC(=O)C2(c3ccc(F)cc3)CC2)CC1`, for which the Vd was found to be 11.8 L/kg in data set [4] and 6.4 L/kg in [6]. Moreover, the figures for the bioavailability in data set [5] and in data set [3] were 20% and 30%, respectively. Moreover, in data set [1], the Papp A→B is < 10 ×10⁻⁶ cm/s. The values for the Tmax in data set [7] and in data set [9] were 2.7 h and 5.8 h, respectively. In addition, the highest concentration (Cmax) in data set [8] stood at 35 ng/mL; in data set [10], 41 ng/mL. Regarding `CC(CCO)NC(=O)[C@@H](Cc1ccc(Cl)cc1)NC(=O)Cc1ccc(Cl)cc1` (stereo in doubt; 17c), the Papp A→B in [1] was < 10 ×10⁻⁶ cm/s. On the same count and under the same terms, the result for `O=C(Cc1ccc(Cl)cc1)N[C@H](Cc1ccc(Cl)cc1)C(=O)NC1CCNCC1` reads < 10 ×10⁻⁶ cm/s; that for `CN(C)[C@H]1CC[C@H](NC(=O)[C@@H](Cc2ccc(Cl)cc2)NC(=O)Cc2ccc(Cl)cc2)CC1`, < 10 ×10⁻⁶ cm/s. Same read-out and setting: the result for `O=C(Cc1ccc(Cl)cc1)N[C@H](Cc1ccc(Cl)cc1)C(=O)N[C@H]1CC[C@@H](O)CC1` reads < 10 ×10⁻⁶ cm/s.

`O=C(Cc1ccc(Cl)cc1)N[C@H](Cc1ccc(Cl)cc1)C(=O)NCCCO` yielded a Vdss in [11] of 2 L/kg. The bioavailability in [12] is 43%. Turning to `CN(C)[C@H]1CC[C@H](NC(=O)[C@@H](Cc2ccc(Cl)cc2)NC(=O)C2(c3ccc(F)cc3)CCCC2)CC1`, the Papp A→B in data set [1] is < 10 ×10⁻⁶ cm/s. On the same count and under the same terms, the result for `CN(C)CCCNC(=O)[C@@H](Cc1ccc(Cl)cc1)NC(=O)C1(c2ccc(Cl)cc2)CC1` reads < 10 ×10⁻⁶ cm/s.
